Data set [1] has as its system Staphylococcus aureus. Nature of the data set: Antibacterial activity against Staphylococcus aureus ATCC 29213 after 24 hrs by broth microdilution method. The data set is classed as functional. As to conditions: ATCC 29213, 24 h. Background: Dilution methods test growth across graded concentrations, often in twofold steps.
Data set [2] has as its system Staphylococcus epidermidis. Nature of the data set: Antibacterial activity against Staphylococcus epidermidis ATCC 35984 after 24 hrs by broth microdilution method. Format: functional. The settings on record: RP62A.
Data set [3] deals with HT-29. In words: Antiproliferative activity against human HT-29 cells after 24 hrs by MTT assay. Format: cell-based. The settings on record: HT-29, 24 h. In a few lines:
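HT-29 human colon adenocarcinoma cells seeded at 1 × 10⁴ cells/well in RPMI 1640 with 10% FBS and 10 µg/mL gentamicin, left overnight at 37 °C, 5% CO₂. Medium then replaced with medium holding test agents (final DMSO 0.1%; DMSO-only controls), at least 6 wells per condition, for 24 h. Viability read by MTT (0.5 mg/mL, 2 h, 37 °C), DMSO solubilization, absorbance 570 nm.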
(Formazan colour is commonly taken as a measure of viable cells.)

A short description of data set [4]: Selectivity ratio of IC50 for human HT-29 cells to MIC for Staphylococcus aureus ATCC 29213. The data set is classed as functional. In a few lines: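 Ratio of HT-29 IC50 (MTT assay, 24 h exposure) to MIC against S. aureus ATCC 29213 (CLSI broth microdilution, 24 h, 37 °C).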
The subject of data set [5] is Staphylococcus aureus. Nature of the data set: Antibacterial activity against Staphylococcus aureus assessed as log decrease in bacterial CFU at 32 ug/ml after 24 hrs. Format: functional.
For data set [6], the system named is Staphylococcus intermedius. Nature of the data set: Antibacterial activity against Staphylococcus intermedius ATCC 29663 after 24 hrs by broth microdilution method. As to conditions: ATCC 29663, 24 h. Format: functional.
The test system of data set [7] is Staphylococcus lugdunensis. In words: Antibacterial activity against Staphylococcus lugdunensis isolate NTUH after 24 hrs by broth microdilution method. Format: functional.
Data set [8] relates to Staphylococcus aureus. Nature of the data set: Bactericidal activity against Staphylococcus aureus ATCC 29213 assessed as decrease in bacterial count at 8 times compound MIC after 24 hrs by time-kill assay. The data set is classed as functional. The arrangement: scale not given: the % may be the effect or the level left. In a few lines: (§1)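 S. aureus ATCC 29213 at 5 × 10⁵ CFU/mL in CAMHB exposed to test agents at 2-, 4- and 8-fold MIC, in triplicate. DMSO-matched medium served as control. At successive times, aliquots serially diluted in PBS and plated on LB agar (37 °C, 16 h). Counts given as CFU/mL, mean ± SD (n = 3); 99.9% killing used as reference.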

The test system of data set [9] is Mus musculus. In words: Toxicity in C57BL/6 mouse infected with methicillin-resistant Staphylococcus aureus ATCC 33592 assessed as weight loss at 30 mg/kg, ip administered 1 hr post infection. Format: organism-based. Further details: dose 30 mg/kg, route intraperitoneal. As to conditions: in vivo. In a few lines:
(§2)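 Female C57BL/6 mice, N = 5 per group, were infected ip with a 100% lethal dose of MRSA, 7 × 10⁷ CFU in 0.3 ml PBS. At 1 h they received one ip dose of 30 mg/kg in vehicle (40% PEG-400, 10% […], 10% DMSO in normal saline). Body weight and morbidity were recorded daily for 7 days. Mice were sacrificed on significant morbidity, including 20% weight loss.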

Data set [10] deals with Mus musculus. In words: Toxicity in C57BL/6 mouse infected with methicillin-resistant Staphylococcus aureus ATCC 33592 assessed as decrease in body temperature at 30 mg/kg, ip administered 1 hr post infection. The data set is classed as organism-based. The arrangement: dose 30 mg/kg, route intraperitoneal. The settings on record: in vivo. In a few lines:
as §2

Data set [11] deals with Mus musculus. Nature of the data set: Toxicity in C57BL/6 mouse infected with methicillin-resistant Staphylococcus aureus ATCC 33592 assessed as lethargy at 30 mg/kg, ip administered 1 hr post infection. Format: organism-based. Further details: dose 30 mg/kg, route intraperitoneal. As to conditions: in vivo. In a few lines: as §2
In data set [12] the test system is Staphylococcus aureus. Nature of the data set: Antibacterial activity against methicillin-resistant Staphylococcus aureus ATCC 33592 infected in C57BL/6 mouse assessed as mouse survival time at 30 mg/kg, ip administered 1 hr post infection. Format: functional. The settings on record: route intraperitoneal. Summed up: as §2
Data set [13] has as its system Staphylococcus aureus. Nature of the data set: Bactericidal activity against Staphylococcus aureus ATCC 29213 assessed as decrease in bacterial count at 2 to 8 times compound MIC by time-kill assay. Format: functional, organism-based. The settings on record: TDE = time-dependent effect. Summed up: as §1
The subject of data set [14] is Mus musculus. Nature of the data set: Toxicity in C57BL/6 mouse infected with methicillin-resistant Staphylococcus aureus ATCC 33592 assessed as weight loss at 30 mg/kg, ip administered 1 hr post infection measured on day 1 post infection. The data set is classed as organism-based. The settings on record: in vivo. Further details: dose 30 mg/kg, route intraperitoneal. In a few lines: as §2

The subject of data set [15] is Mus musculus. Nature of the data set: Toxicity in C57BL/6 mouse infected with methicillin-resistant Staphylococcus aureus ATCC 33592 assessed as weight loss at 30 mg/kg, ip administered 1 hr post infection measured on day 3 to 6 post infection. Format: organism-based. The arrangement: dose 30 mg/kg, route intraperitoneal. As to conditions: in vivo. In a few lines:
as §2

The subject of data set [16] is Mus musculus. Nature of the data set: Toxicity in C57BL/6 mouse infected with methicillin-resistant Staphylococcus aureus ATCC 33592 assessed as mortality at 30 mg/kg, ip administered 1 hr post infection. Format: organism-based. Further details: dose 30 mg/kg, route intraperitoneal. As to conditions: in vivo. Summed up: as §2

Each structure is given as a SMILES string. ≈ marks a conversion by molar mass, not a printed value.

Usually MIC stands for the least concentration at which growth counts as inhibited. What is called IC50 is the concentration at which inhibition is half-maximal. Regarding `Cc1ccc(-c2cc(C(F)(F)F)nn2-c2ccc(S(N)(=O)=O)cc2)cc1` [CELECOXIB], the minimum inhibitory concentration (MIC) turned out to be 32 µg/mL (≈ 83.9 µM) in data set [1] and 16 µg/mL (≈ 42 µM) in data set [2]. Also, the IC50 in [3] worked out at 18 µg/mL (≈ 47.2 µM). For the same molecule, the Ratio in data set [4] was found to be 0.6. The FC in [5] is given as 6.

Turning to `NS(=O)(=O)Nc1ccc(-n2nc(C(F)(F)F)cc2-c2ccc3c(ccc4ccccc43)c2)cc1`, the MIC in data set [1] was 1 µg/mL (≈ 2.07 µM); in data set [2], 2 µg/mL (≈ 4.15 µM); in data set [6], 1 µg/mL (≈ 2.07 µM); in data set [7], 2 µg/mL (≈ 4.15 µM). Moreover, the Ratio in [4] amounted to 12. The Activity in [8] was 99.91%; in data set [9] it was above 20%; in [10], “Toxic”; in [11] it was “Toxic”; in data set [13], “tde”. In addition, the Survival result in data set [12] is “<=2 day”.

Take `NS(=O)(=O)Nc1ccc(-n2nc(C(F)(F)F)cc2-c2c3ccccc3cc3ccccc23)cc1`: the results for the MIC in data set [2], in [6] and in data set [7] were 1 µg/mL (≈ 2.07 µM), 0.5 µg/mL (≈ 1.04 µM) and 4 µg/mL (≈ 8.29 µM), respectively. This molecule came in with an IC50 in [3] of 20 µg/mL (≈ 41.5 µM). For the same molecule, the Ratio in data set [4] stood at 40. The Activity is 99.99% in data set [8]; “Toxic” in data set [14]; “Non-toxic” in [15]; “Toxic” in data set [16]; “tde” in [13]. Besides, the Survival in data set [12] worked out at 7 days.

The values are drawn from ChEMBL document CHEMBL2057145, “Development of novel antibacterial agents against methicillin-resistant Staphylococcus aureus” (Bioorg Med Chem, 2012).
